From ChEMBL document CHEMBL3526004, “Interaction of silymarin flavonolignans with organic anion-transporting polypeptides” (Drug Metab Dispos, 2013) come the findings set out here.

Data set [1] is described as follows: Ratio of fCmax in portal vein of patient with chronic noncirrhotic HCV infection at 700 mg to IC50 for OATP2B1 (unknown origin) expressed in HEK293 cells. More on the design: species or system Homo sapiens.
Data set [2] deals with T1, Solute carrier organic anion transporter family member 1B1 (Homo sapiens, UniProt Q9Y6L6).
T1 sequence (Q9Y6L6 whole entry): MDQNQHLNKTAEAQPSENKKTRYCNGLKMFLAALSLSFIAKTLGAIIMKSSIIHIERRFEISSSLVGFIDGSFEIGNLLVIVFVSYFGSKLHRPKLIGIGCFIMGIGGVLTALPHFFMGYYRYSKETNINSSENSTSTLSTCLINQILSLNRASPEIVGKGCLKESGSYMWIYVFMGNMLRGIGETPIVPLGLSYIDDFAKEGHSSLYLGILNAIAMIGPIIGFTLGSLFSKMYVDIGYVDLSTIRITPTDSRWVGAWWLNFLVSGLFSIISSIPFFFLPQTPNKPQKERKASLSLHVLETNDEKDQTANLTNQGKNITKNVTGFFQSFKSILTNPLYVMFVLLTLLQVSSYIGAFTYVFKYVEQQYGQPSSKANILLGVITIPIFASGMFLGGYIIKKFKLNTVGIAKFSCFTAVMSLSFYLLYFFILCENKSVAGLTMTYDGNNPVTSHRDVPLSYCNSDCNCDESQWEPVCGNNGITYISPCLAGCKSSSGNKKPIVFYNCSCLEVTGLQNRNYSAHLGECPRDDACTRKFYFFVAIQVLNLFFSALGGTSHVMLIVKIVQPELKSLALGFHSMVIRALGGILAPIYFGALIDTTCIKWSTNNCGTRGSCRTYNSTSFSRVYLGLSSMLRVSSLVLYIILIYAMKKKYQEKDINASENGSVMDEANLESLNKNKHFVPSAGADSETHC
Description: Inhibition of OATP1B1 (unknown origin) expressed in HEK293 cells assessed as reduction of [3H]estradiol-17beta-glucuronide uptake after 3 mins by beta-counting. It counts as ADME, cell-based. The essentials: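 Transfected HEK293 (G418) or MDCKII (hygromycin B) cells were co-incubated with 0-100 µM compound and [3H]-E2 17G (1 µM, 0.25 µCi/ml; OATP1B1, OATP1B3) or [3H]-E1S (1 µM; OATP2B1) in HBSS pH 7.4, 3 min at 37°C. OATP-negative uptake was subtracted, and results expressed as % vehicle. Two experiments were run in duplicate. IC50 came from non-linear dose-response fits.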

Data set [3] is described as follows: Inhibition of OATP-mediated [3H]rosuvastatin uptake in sandwich-cultured human hepatocytes at 100 uM after 1 day by beta-counting. It counts as ADME, cell-based, Hepatocyte. An outline of the steps:
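Day-1 human hepatocytes (seeded 350,000 cells/well, medium changed after 1 h) rinsed in HBSS at 37°C. Co-incubated with [3H]-E2 17G (1 µM, 1 min) or [3H]-rosuvastatin (0.5 µM, 1.5 min) plus compound or vehicle. Cells were washed in ice-cold HBSS, lysed in 0.5% Triton X-100, and counted by scintillation. Non-OATP accumulation (100 µM BSP) was subtracted. Results are % vehicle, protein-normalized, as mean ± SEM of three experiments in triplicate.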

Data set [4] in a line: Ratio of fCmax in portal vein of patient with chronic noncirrhotic HCV infection at 140 mg to IC50 for OATP1B3 (unknown origin) expressed in HEK293 cells. Details: species or system Homo sapiens; call rule not given here.
Data set [5] is described as follows: fCmax in portal vein of patient with chronic noncirrhotic HCV infection at 140 mg. The class given is ADME. The note with it: human.
Data set [6] has as its target T1, Solute carrier organic anion transporter family member 1B1. Description: Inhibition of OATP1B1 (unknown origin) expressed in HEK293 cells assessed as reduction of [3H]estradiol-17beta-glucuronide uptake after 3 mins by beta-counting in presence of OATP inhibitor BSP. It counts as ADME, cell-based. The note with it: hek293, 0.05 h.
Data set [7] in a line: Ratio of fCmax in portal vein of patient with chronic noncirrhotic HCV infection at 700 mg to IC50 for OATP1B1 (unknown origin) expressed in HEK293 cells. Details: species or system Homo sapiens.
In data set [8] the target is T2, Solute carrier organic anion transporter family member 1B3 (Homo sapiens, UniProt Q9NPD5).
T2 sequence (Q9NPD5 whole entry): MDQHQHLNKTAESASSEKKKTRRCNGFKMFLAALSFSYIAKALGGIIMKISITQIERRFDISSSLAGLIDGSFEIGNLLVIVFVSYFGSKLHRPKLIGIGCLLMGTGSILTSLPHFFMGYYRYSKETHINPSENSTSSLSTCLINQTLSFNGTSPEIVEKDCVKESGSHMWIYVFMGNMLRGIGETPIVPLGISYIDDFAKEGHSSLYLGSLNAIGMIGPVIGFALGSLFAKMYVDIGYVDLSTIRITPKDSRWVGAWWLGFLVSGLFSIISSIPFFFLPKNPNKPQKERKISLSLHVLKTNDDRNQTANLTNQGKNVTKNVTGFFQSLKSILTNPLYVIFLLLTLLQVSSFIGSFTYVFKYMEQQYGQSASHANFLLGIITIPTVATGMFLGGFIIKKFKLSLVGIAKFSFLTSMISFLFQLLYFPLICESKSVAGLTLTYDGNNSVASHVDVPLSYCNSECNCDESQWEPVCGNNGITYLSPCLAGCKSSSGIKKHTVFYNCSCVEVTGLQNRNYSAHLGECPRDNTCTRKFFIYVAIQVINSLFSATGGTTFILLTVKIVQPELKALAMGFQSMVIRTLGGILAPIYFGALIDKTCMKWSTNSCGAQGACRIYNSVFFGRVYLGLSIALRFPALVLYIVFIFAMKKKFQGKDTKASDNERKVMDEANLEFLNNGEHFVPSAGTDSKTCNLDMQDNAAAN
The experiment in a line: Inhibition of OATP1B3 (unknown origin) expressed in HEK293 cells assessed as reduction of [3H]estradiol-17beta-glucuronide uptake after 3 mins by beta-counting in presence of OATP inhibitor BSP. The class given is ADME, cell-based. The note with it: hek293, 0.05 h.

Data set [9] in a line: Cmax in patient with chronic noncirrhotic HCV infection at 140 mg. The class given is ADME, organism-based. The note with it: human, in vivo. Details: dose 140 mg.
Data set [10] is described as follows: Cmax at steady state in patient with chronic HCV infection at 140 mg administered 3 times per day. It counts as ADME, organism-based. Details: dose 140 mg. The note with it: human, in vivo.

On to `COc1cc([C@H]2Oc3cc([C@H]4Oc5cc(O)cc(O)c5C(=O)[C@@H]4O)ccc3O[C@@H]2CO)ccc1O` [SILYBIN A], for which the values for the Ratio in data set [1], in [4] and in data set [7] were 0.05, 0.01 and 0.02, respectively. Moreover, the IC50 in [2] is 9.7 µM. The “inhibition (INH)” value is “Active” in data set [3], “Not Active” in [6] and “Not Active” in [8]. The fCmax in data set [5] is 0.04 µM. For the same compound, the Cmax worked out at 40 ng/mL in data set [9] and 80 nM in data set [10].
Take `COc1cc([C@@H]2Oc3cc([C@H]4Oc5cc(O)cc(O)c5C(=O)[C@@H]4O)ccc3O[C@H]2CO)ccc1O` [SILYBIN B]: the figures for the Ratio in [1], in data set [4] and in data set [7] were 0.88, 0.03 and 0.08, respectively. Moreover, the IC50 in data set [2] came out at 8.5 µM. The “inhibition (INH)” value in data set [3] was “Active”; in [6] it was “Not Active”; in data set [8], “Not Active”. The same compound displayed a fCmax in data set [5] of 0.13 µM. Besides, the Cmax in [9] came to 8 ng/mL; in data set [10], 16 nM.
